Measurements from ChEMBL document CHEMBL5058577, “EUbOPEN Chemogenomics Library 2 (Multiplex)” (2022).

Test system: HEK-293T
Test: Multiplex assay against HEK293T
Format: toxicity, cell-based
Details: human
Method in brief: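 On a CQ1 microscope at 37°C and 5% CO2, live cells were imaged after compound addition. They had been stained at seeding with Hoechst33342, BioTracker Green Microtubule Cytoskeleton Dye, MitoTracker Red and Annexin V Alexa Fluor 680. CellPathfinder machine-learning gating assigned cells to Hoechst high-intensity objects or normal cells, normal cells to healthy, pyknosed or fragmented nuclei, and pyknosed cells to mitotic or apoptotic. Tubulin, mitochondrial-mass and membrane-permeability phenotypes are per cents of healthy-nucleus cells.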

[1] = 12 h, 1 µM, compound concentration 1 uM, replicate 1
[2] = 12 h, 1 µM, compound concentration 1 uM, replicate 2
[3] = 12 h, 10 µM, compound concentration 10 uM, replicate 1
[4] = 12 h, 10 µM, compound concentration 10 uM, replicate 2
[5] = 24 h, 1 µM, compound concentration 1 uM, replicate 1
[6] = 24 h, 1 µM, compound concentration 1 uM, replicate 2
[7] = 24 h, 10 µM, compound concentration 10 uM, replicate 1
[8] = 24 h, 10 µM, compound concentration 10 uM, replicate 2
[9] = 48 h, 1 µM, compound concentration 1 uM, replicate 1
[10] = 48 h, 1 µM, compound concentration 1 uM, replicate 2
[11] = 48 h, 10 µM, compound concentration 10 uM, replicate 1
[12] = 48 h, 10 µM, compound concentration 10 uM, replicate 2

CNC[C@H](O)c1ccc(O)c(O)c1 [EPINEPHRINE]
Population Apoptotic (%) [1]: 20% | Population Fragmented Nuclei (%) [1]: 6% | Population Healthy Nuclei (%) [1]: 81% | Population Hoechst High Intensity Objects (%) [1]: 7% | Population Membrane Permeable-Phenotype (%) [1]: 0% | Population Mitochondria Different-Phenotype (%) [1]: 31% | Population Mitotic Cells (%) [1]: 80% | Population Normal (%) [1]: 92% | Population Pyknosed Nuclei (%) [1]: 11% | Population Tubulin-Different-Phenotype (%) [1]: 26% | Population Apoptotic (%) [2]: 56% | Population Hoechst High Intensity Objects (%) [2]: 6% | Population Mitochondria Different-Phenotype (%) [2]: 65% | Population Mitotic Cells (%) [2]: 43% | Population Normal (%) [2]: 93% | Population Tubulin-Different-Phenotype (%) [2]: 27% | Population Apoptotic (%) [3]: 55% | Population Fragmented Nuclei (%) [3]: 12% | Population Healthy Nuclei (%) [3]: 75% | Population Hoechst High Intensity Objects (%) [3]: 9% | Population Membrane Permeable-Phenotype (%) [3]: 1% | Population Mitochondria Different-Phenotype (%) [3]: 65% | Population Mitotic Cells (%) [3]: 44% | Population Normal (%) [3]: 90% | Population Pyknosed Nuclei (%) [3]: 11% | Population Tubulin-Different-Phenotype (%) [3]: 39% | Population Apoptotic (%) [4]: 56% | Population Fragmented Nuclei (%) [4]: 11% | Population Healthy Nuclei (%) [4]: 61% | Population Hoechst High Intensity Objects (%) [4]: 40% | Population Membrane Permeable-Phenotype (%) [4]: 0% | Population Mitochondria Different-Phenotype (%) [4]: 62% | Population Mitotic Cells (%) [4]: 43% | Population Normal (%) [4]: 59% | Population Pyknosed Nuclei (%) [4]: 26% | Population Tubulin-Different-Phenotype (%) [4]: 25% | Population Apoptotic (%) [5]: 19% | Population Fragmented Nuclei (%) [5]: 9% | Population Healthy Nuclei (%) [5]: 80% | Population Hoechst High Intensity Objects (%) [5]: 5% | Population Membrane Permeable-Phenotype (%) [5]: 0% | Population Mitochondria Different-Phenotype (%) [5]: 25% | Population Mitotic Cells (%) [5]: 80% | Population Normal (%) [5]: 94% | Population Pyknosed Nuclei (%) [5]: 9% | Population Tubulin-Different-Phenotype (%) [5]: 21% | Population Apoptotic (%) [6]: 36% | Population Hoechst High Intensity Objects (%) [6]: 7% | Population Membrane Permeable-Phenotype (%) [6]: 1% | Population Mitochondria Different-Phenotype (%) [6]: 41% | Population Mitotic Cells (%) [6]: 63% | Population Normal (%) [6]: 92% | Population Pyknosed Nuclei (%) [6]: 10% | Population Tubulin-Different-Phenotype (%) [6]: 18% | Population Apoptotic (%) [7]: 50% | Population Fragmented Nuclei (%) [7]: 13% | Population Healthy Nuclei (%) [7]: 75% | Population Hoechst High Intensity Objects (%) [7]: 8% | Population Membrane Permeable-Phenotype (%) [7]: 0% | Population Mitochondria Different-Phenotype (%) [7]: 50% | Population Mitotic Cells (%) [7]: 50% | Population Normal (%) [7]: 91% | Population Pyknosed Nuclei (%) [7]: 11% | Population Tubulin-Different-Phenotype (%) [7]: 36% | Population Apoptotic (%) [8]: 80% | Population Fragmented Nuclei (%) [8]: 11% | Population Healthy Nuclei (%) [8]: 71% | Population Hoechst High Intensity Objects (%) [8]: 39% | Population Mitochondria Different-Phenotype (%) [8]: 43% | Population Mitotic Cells (%) [8]: 19% | Population Normal (%) [8]: 60% | Population Pyknosed Nuclei (%) [8]: 17% | Population Tubulin-Different-Phenotype (%) [8]: 25% | Population Apoptotic (%) [9]: 16% | Population Fragmented Nuclei (%) [9]: 11% | Population Healthy Nuclei (%) [9]: 81% | Population Hoechst High Intensity Objects (%) [9]: 3% | Population Membrane Permeable-Phenotype (%) [9]: 1% | Population Mitochondria Different-Phenotype (%) [9]: 13% | Population Mitotic Cells (%) [9]: 83% | Population Normal (%) [9]: 96% | Population Pyknosed Nuclei (%) [9]: 7% | Population Tubulin-Different-Phenotype (%) [9]: 9% | Population Apoptotic (%) [10]: 35% | Population Fragmented Nuclei (%) [10]: 12% | Population Healthy Nuclei (%) [10]: 78% | Population Mitochondria Different-Phenotype (%) [10]: 24% | Population Mitotic Cells (%) [10]: 64% | Population Pyknosed Nuclei (%) [10]: 8% | Population Tubulin-Different-Phenotype (%) [10]: 15% | Population Apoptotic (%) [11]: 33% | Population Fragmented Nuclei (%) [11]: 21% | Population Healthy Nuclei (%) [11]: 72% | Population Hoechst High Intensity Objects (%) [11]: 3% | Population Membrane Permeable-Phenotype (%) [11]: 0% | Population Mitochondria Different-Phenotype (%) [11]: 25% | Population Mitotic Cells (%) [11]: 66% | Population Normal (%) [11]: 96% | Population Pyknosed Nuclei (%) [11]: 5% | Population Tubulin-Different-Phenotype (%) [11]: 11% | Population Apoptotic (%) [12]: 69% | Population Fragmented Nuclei (%) [12]: 17% | Population Healthy Nuclei (%) [12]: 67% | Population Hoechst High Intensity Objects (%) [12]: 21% | Population Mitochondria Different-Phenotype (%) [12]: 34% | Population Mitotic Cells (%) [12]: 30% | Population Normal (%) [12]: 78% | Population Pyknosed Nuclei (%) [12]: 14% | Population Tubulin-Different-Phenotype (%) [12]: 13%

O=S(=O)(c1ccccc1)c1cnc2c(N3CCNCC3)cccc2c1 [INTEPIRDINE]
Population Apoptotic (%) [1]: 40% | Population Fragmented Nuclei (%) [1]: 7% | Population Healthy Nuclei (%) [1]: 80% | Population Hoechst High Intensity Objects (%) [1]: 7% | Population Membrane Permeable-Phenotype (%) [1]: 0% | Population Mitochondria Different-Phenotype (%) [1]: 54% | Population Mitotic Cells (%) [1]: 60% | Population Normal (%) [1]: 92% | Population Pyknosed Nuclei (%) [1]: 12% | Population Tubulin-Different-Phenotype (%) [1]: 43% | Total Cell Count [1]: 403 | Population Apoptotic (%) [2]: 50% | Population Healthy Nuclei (%) [2]: 74% | Population Hoechst High Intensity Objects (%) [2]: 10% | Population Mitochondria Different-Phenotype (%) [2]: 69% | Population Mitotic Cells (%) [2]: 50% | Population Normal (%) [2]: 89% | Population Pyknosed Nuclei (%) [2]: 17% | Population Tubulin-Different-Phenotype (%) [2]: 23% | Total Cell Count [2]: 336 | Population Apoptotic (%) [3]: 51% | Population Fragmented Nuclei (%) [3]: 8% | Population Healthy Nuclei (%) [3]: 72% | Population Hoechst High Intensity Objects (%) [3]: 10% | Population Membrane Permeable-Phenotype (%) [3]: 0% | Population Mitochondria Different-Phenotype (%) [3]: 70% | Population Mitotic Cells (%) [3]: 48% | Population Normal (%) [3]: 89% | Population Pyknosed Nuclei (%) [3]: 18% | Population Tubulin-Different-Phenotype (%) [3]: 58% | Total Cell Count [3]: 326 | Population Apoptotic (%) [4]: 46% | Population Fragmented Nuclei (%) [4]: 4% | Population Healthy Nuclei (%) [4]: 79% | Population Hoechst High Intensity Objects (%) [4]: 7% | Population Mitochondria Different-Phenotype (%) [4]: 76% | Population Mitotic Cells (%) [4]: 53% | Population Normal (%) [4]: 92% | Population Pyknosed Nuclei (%) [4]: 15% | Population Tubulin-Different-Phenotype (%) [4]: 50% | Total Cell Count [4]: 349 | Population Apoptotic (%) [5]: 28% | Population Fragmented Nuclei (%) [5]: 6% | Population Healthy Nuclei (%) [5]: 80% | Population Hoechst High Intensity Objects (%) [5]: 5% | Population Membrane Permeable-Phenotype (%) [5]: 0% | Population Mitochondria Different-Phenotype (%) [5]: 35% | Population Mitotic Cells (%) [5]: 71% | Population Normal (%) [5]: 94% | Population Pyknosed Nuclei (%) [5]: 12% | Population Tubulin-Different-Phenotype (%) [5]: 26% | Total Cell Count [5]: 530 | Population Apoptotic (%) [6]: 58% | Population Fragmented Nuclei (%) [6]: 7% | Population Healthy Nuclei (%) [6]: 85% | Population Mitochondria Different-Phenotype (%) [6]: 43% | Population Mitotic Cells (%) [6]: 41% | Population Pyknosed Nuclei (%) [6]: 7% | Population Tubulin-Different-Phenotype (%) [6]: 14% | Total Cell Count [6]: 416 | Population Apoptotic (%) [7]: 52% | Population Fragmented Nuclei (%) [7]: 11% | Population Healthy Nuclei (%) [7]: 75% | Population Hoechst High Intensity Objects (%) [7]: 6% | Population Membrane Permeable-Phenotype (%) [7]: 0% | Population Mitochondria Different-Phenotype (%) [7]: 50% | Population Mitotic Cells (%) [7]: 47% | Population Normal (%) [7]: 93% | Population Pyknosed Nuclei (%) [7]: 12% | Population Tubulin-Different-Phenotype (%) [7]: 33% | Total Cell Count [7]: 439 | Population Apoptotic (%) [8]: 51% | Population Fragmented Nuclei (%) [8]: 9% | Population Healthy Nuclei (%) [8]: 82% | Population Hoechst High Intensity Objects (%) [8]: 4% | Population Mitochondria Different-Phenotype (%) [8]: 61% | Population Mitotic Cells (%) [8]: 48% | Population Normal (%) [8]: 95% | Population Pyknosed Nuclei (%) [8]: 8% | Population Tubulin-Different-Phenotype (%) [8]: 42% | Total Cell Count [8]: 458 | Population Apoptotic (%) [9]: 17% | Population Fragmented Nuclei (%) [9]: 12% | Population Healthy Nuclei (%) [9]: 80% | Population Hoechst High Intensity Objects (%) [9]: 4% | Population Membrane Permeable-Phenotype (%) [9]: 1% | Population Mitochondria Different-Phenotype (%) [9]: 25% | Population Mitotic Cells (%) [9]: 82% | Population Normal (%) [9]: 95% | Population Pyknosed Nuclei (%) [9]: 7% | Population Tubulin-Different-Phenotype (%) [9]: 16% | Total Cell Count [9]: 866 | Population Apoptotic (%) [10]: 25% | Population Fragmented Nuclei (%) [10]: 13% | Population Healthy Nuclei (%) [10]: 79% | Population Hoechst High Intensity Objects (%) [10]: 3% | Population Membrane Permeable-Phenotype (%) [10]: 0% | Population Mitochondria Different-Phenotype (%) [10]: 26% | Population Mitotic Cells (%) [10]: 75% | Population Normal (%) [10]: 96% | Population Pyknosed Nuclei (%) [10]: 6% | Population Tubulin-Different-Phenotype (%) [10]: 12% | Total Cell Count [10]: 641 | Population Apoptotic (%) [11]: 40% | Population Fragmented Nuclei (%) [11]: 14% | Population Healthy Nuclei (%) [11]: 75% | Population Hoechst High Intensity Objects (%) [11]: 4% | Population Membrane Permeable-Phenotype (%) [11]: 0% | Population Mitochondria Different-Phenotype (%) [11]: 45% | Population Mitotic Cells (%) [11]: 59% | Population Normal (%) [11]: 95% | Population Pyknosed Nuclei (%) [11]: 10% | Population Tubulin-Different-Phenotype (%) [11]: 30% | Total Cell Count [11]: 606 | Population Apoptotic (%) [12]: 18% | Population Fragmented Nuclei (%) [12]: 11% | Population Healthy Nuclei (%) [12]: 82% | Population Mitochondria Different-Phenotype (%) [12]: 38% | Population Mitotic Cells (%) [12]: 81% | Population Pyknosed Nuclei (%) [12]: 5% | Population Tubulin-Different-Phenotype (%) [12]: 27% | Total Cell Count [12]: 673
